pIC50: −log10 of the molar value. The source made the active and inactive calls. No cut-off for these calls is given here.
Columns and labels:
WRL68 = assay: Inhibition of H2O2-induced cell death in human WRL68 cells after 3 hrs by MTT assay; type: functional, cell-based; conditions: WRL68, 3 h
Summary of the method: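 WRL-68 cells (ATCC) were grown in DMEM with 10% fetal calf serum at 37 °C and 5% CO2, seeded at 2.5 × 10⁴ cells/well and left overnight. They were then exposed to 0.3 mM H2O2 alone or with 0.02–10 µM compound for 3 h, then 0.5% MTT for 3 h. Formazan was dissolved in acidic isopropanol and read at 550 nm. Runs used ≥6 parallels and were repeated 3 times. IC50 is the concentration (µM) halving H2O2-induced death.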

[1] = target: Poly [ADP-ribose] polymerase 1 (Rattus norvegicus, UniProt P27008); assay: (§1) Inhibition of rat liver PARP1 by scintillation counting
Chain of Poly [ADP-ribose] polymerase 1 (P27008 whole entry): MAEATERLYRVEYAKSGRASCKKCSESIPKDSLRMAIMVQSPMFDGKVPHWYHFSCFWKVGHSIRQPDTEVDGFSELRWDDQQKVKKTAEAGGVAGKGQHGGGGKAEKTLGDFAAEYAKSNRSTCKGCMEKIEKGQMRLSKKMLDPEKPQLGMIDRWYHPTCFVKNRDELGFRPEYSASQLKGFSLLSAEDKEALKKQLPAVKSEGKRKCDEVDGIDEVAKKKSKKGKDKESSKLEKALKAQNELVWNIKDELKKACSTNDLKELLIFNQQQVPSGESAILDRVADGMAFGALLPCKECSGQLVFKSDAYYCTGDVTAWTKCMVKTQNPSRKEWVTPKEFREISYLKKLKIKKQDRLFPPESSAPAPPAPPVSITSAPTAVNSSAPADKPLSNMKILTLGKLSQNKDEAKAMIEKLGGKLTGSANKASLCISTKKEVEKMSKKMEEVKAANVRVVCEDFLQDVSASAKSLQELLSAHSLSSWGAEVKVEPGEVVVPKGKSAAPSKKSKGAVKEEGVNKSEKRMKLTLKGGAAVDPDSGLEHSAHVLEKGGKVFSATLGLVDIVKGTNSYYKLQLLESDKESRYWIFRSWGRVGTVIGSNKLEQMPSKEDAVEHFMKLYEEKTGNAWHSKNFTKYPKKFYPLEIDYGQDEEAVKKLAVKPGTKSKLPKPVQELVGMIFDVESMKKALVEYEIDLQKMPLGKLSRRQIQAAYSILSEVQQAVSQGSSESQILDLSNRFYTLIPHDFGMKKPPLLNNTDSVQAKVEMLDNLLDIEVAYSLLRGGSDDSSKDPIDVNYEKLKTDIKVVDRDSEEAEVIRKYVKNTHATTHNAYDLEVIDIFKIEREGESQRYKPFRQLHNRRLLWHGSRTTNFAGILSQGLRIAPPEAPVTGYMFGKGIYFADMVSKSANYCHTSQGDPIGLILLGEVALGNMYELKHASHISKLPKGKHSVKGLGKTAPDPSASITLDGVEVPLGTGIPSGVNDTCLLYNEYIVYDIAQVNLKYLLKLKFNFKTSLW

[2] = Antioxidant activity assessed as hydroxyl radical scavenging activity by fenton reaction; type: functional
Summary of the method: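 Fenton-type hydroxyl radical generation in 2.5 mL of 20 mM potassium phosphate pH 6.8 with 0.1 mM benzoic acid, 0.1 mM H2O2 and 20 µM Fe2+-EDTA. Hydroxybenzoic acid formation followed by fluorescence (ex 305 nm, em 407 nm). IC50 is the concentration (µM) halving the rate of benzoic acid hydroxylation.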

[3] = Toxicity in ip dosed C57BL/6 mouse assessed as mortality measured every 24 hrs for 14 days; type: organism-based; conditions: in vivo
Summary of the method: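 C57BL/6 mice, groups of eight, given a single intraperitoneal injection of […]. Animals were watched for respiratory, digestive and neurological changes. Deaths were counted every 24 h for 14 days. Animals were kept under standard conditions with tap water and chow ad libitum.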

[4] = target: Poly [ADP-ribose] polymerase 1 (Rattus norvegicus) (UniProt P27008); assay: as §1
Chain of Poly [ADP-ribose] polymerase 1 (Rattus norvegicus) (P27008 whole entry): as above

Rattus norvegicus [5] = assay: Metabolic stability in Wistar rat assessed as nitroxide metabolite level in urine at 8 mg/kg, ip after 4 hrs by EPR spectroscopy; type: ADME, organism-based; design: dose 8 mg/kg, route intraperitoneal; conditions: in vivo
Summary of the method: (§2)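 Male Wistar rats (290–350 g, n = 3/group) were housed singly in metabolic cages and given a single ip dose of the HCl salt dissolved in 1.0 mL 0.9% NaCl. Urine was collected before dosing and from injection to 4 h. Untreated urine was measured by X-band EPR in 50 µL glass capillaries to give the radical concentration.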

Rattus norvegicus [6] = assay: Metabolic stability in Wistar rat assessed as nitroxide metabolite level in urine at 8 mg/kg, ip after 4 hrs by EPR spectroscopy in presence of PbO2; type: ADME, organism-based; design: dose 8 mg/kg, route intraperitoneal; conditions: in vivo
Summary of the method: (§3)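 Male Wistar rats (290–350 g, n = 3/group) were housed singly in metabolic cages and given a single ip dose of the HCl salt in 1.0 mL 0.9% NaCl. For urine collected from 0 to 4 h, 50 mg PbO2 was added per 1 mL, vortexed 1 min and left 10 min. This oxidizes hydroxylamine to nitroxide. A 50 µL portion of supernatant was then measured by X-band EPR.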

Rattus norvegicus [7] = assay: Metabolic stability in Wistar rat assessed as 2-(1-oxyl-2,2,6,6-tetramethyl-1,2,3,6-tetrahydropyridin-4-yl)-1H-benzimidazol-4-carboxylic acid amide radical level in urine at 8 mg/kg, ip after 4 hrs by EPR spectroscopy; type: ADME, organism-based; design: dose 8 mg/kg, route intraperitoneal; conditions: in vivo; summary of the method: as §2
Rattus norvegicus [8] = assay: Metabolic stability in Wistar rat assessed as 2-(1-oxyl-2,2,6,6-tetramethyl-1,2,3,6-tetrahydropyridin-4-yl)-1H-benzimidazol-4-carboxylic acid amide radical level in urine at 8 mg/kg, ip after 4 hrs by EPR spectroscopy in presence of PbO2; type: ADME, organism-based; design: dose 8 mg/kg, route intraperitoneal; conditions: in vivo; summary of the method: as §3

SMILES | pIC50 [2] | pIC50 (WRL68) | pIC50 [1] | further results
CC1(C)C(Br)=C(c2nc3c(C(N)=O)cccc3[nH]2)C(C)(C)N1O | 5.55 | 5.09 | 6.70 | 
CC1(C)NC(C)(C)c2cc(-c3nc4c(C(N)=O)cccc4[nH]3)ccc21 | 3.85 | 6.72 | 6.35 | 
CC1(C)NC(C)(C)c2cc(-c3nc4c(C(N)=O)cccc4[nH]3)ncc21 | 3.82 | 7.10 | 6.33 | 
CC1(C)C(c2nc3c(C(N)=O)cccc3[nH]2)=C(c2cccc3c2oc2ccccc23)C(C)(C)N1O | 5.28 | 4.57 | 5.74 | 
CC1(C)C=C(c2nc3c(C(N)=O)cccc3[nH]2)CC(C)(C)N1 | 5.80 | 7.01 |  | LD50 at 336 h [3]: 740 mg/kg
CC1(C)C=C(c2nc3ccccc3[nH]2)CC(C)(C)N1 | 5.26 |  |  | Activity [4]: inactive
CC1(C)C=C(c2ccc(-c3nc4c(C(N)=O)cccc4[nH]3)cc2)C(C)(C)N1O | 5.14 | 7.48 | 7.11 | 
CC1(C)C(c2ccccc2)=C(c2nc3c(C(N)=O)cccc3[nH]2)C(C)(C)N1O | 5.90 | 6.62 | 5.82 | 
CC1(C)C=C(c2nc3c(C(N)=O)cccc3[nH]2)CC(C)(C)N1O.Cl |  |  |  | Activity (Rattus norvegicus [5]): 87 nM; Activity (Rattus norvegicus [6]): 116 nM
COc1cc(-c2nc3c(C(N)=O)cccc3[nH]2)ccc1OCC1=CC(C)(C)N(O)C1(C)C | 4.85 | 4.99 | 6.33 | 
CC1(C)C=C(CSc2nc3c(C(N)=O)cccc3[nH]2)CC(C)(C)N1 | 3.46 | 5.25 | 5.40 | 
CC1(C)NC(C)(C)C(c2nc3c(C(N)=O)cccc3[nH]2)=C1Br | 5.47 | 5.45 |  | 
COC(=O)[C@@H]1[C@@H](c2nc3c(C(N)=O)cccc3[nH]2)C(C)(C)NC1(C)C | 5.51 | 6.48 | 6.67 | 
CC(C)NC(=O)c1cccc2[nH]c(C3=CC(C)(C)NC3(C)C)nc12 | 5.64 | 4.25 | 5.00 | 
CC1(C)C(c2cccc(C(F)(F)F)c2)=C(c2nc3c(C(N)=O)cccc3[nH]2)C(C)(C)N1O | 4.95 | 4.22 | 6.83 | 
CC1(C)C=C(COc2ccc(-c3nc4c(C(N)=O)cccc4[nH]3)cc2)C(C)(C)N1O | 4.88 | 5.79 | 6.25 | 
CC1(C)C=C(c2nc3c(C(N)=O)cccc3[nH]2)C(C)(C)N1 | 5.68 | 6.21 |  | LD50 at 336 h [3]: 620 mg/kg
CC1(C)c2cc(-c3nc4c(C(N)=O)cccc4[nH]3)sc2C(C)(C)N1O | 4.57 | 4.40 | 5.47 | 
CC1(C)C=C(c2nc3cc(C(N)=O)ccc3[nH]2)CC(C)(C)N1O | 3.77 | 4.55 |  | Activity [4]: inactive

Now from value to molecule, other results behind:

pIC50 [2] | SMILES | pIC50 (WRL68) | pIC50 [1] | further results
4.98 | CC1(C)NC(C)(C)c2sc(-c3nc4c(C(N)=O)cccc4[nH]3)cc21 | 5.16 |  | 
4.87 | CC1(C)NC(C)(C)C(c2nc3c(C(N)=O)cccc3[nH]2)=C1c1cccc(C(F)(F)F)c1 | 4.49 |  | 
3.95 | CON1C(C)(C)C=C(c2nc3c(C(N)=O)cccc3[nH]2)C1(C)C | 8.03 |  | 
5.28 | CC1(C)NC(C)(C)C(c2cccc3c2oc2ccccc23)=C1c1nc2c(C(N)=O)cccc2[nH]1 | 6.49 | 5.74 | 
3.70 | CC1(C)C=C(CSc2nc3c(C(N)=O)cccc3[nH]2)C(C)(C)N1 | 5.50 | 5.52 | 
6.42 | CC1(C)NC(C)(C)C(c2nc3c(C(N)=O)cccc3[nH]2)=C1c1ccccc1 | 5.40 |  | 
4.14 | CN1C(C)(C)C=C(c2nc3c(C(N)=O)cccc3[nH]2)C1(C)C | 7.02 |  | 
4.35 | CC1(C)C=C(c2nc3cc(C(N)=O)ccc3[nH]2)CC(C)(C)N1 |  |  | Activity [4]: inactive
5.74 | CC1(C)C=C(Cn2cnc3c(C(N)=O)cccc32)C(C)(C)N1O | 5.70 | 5.00 | 
4.09 | CC(=O)N1C(C)(C)C=C(c2nc3c(C(N)=O)cccc3[nH]2)C1(C)C | 5.50 |  | 
5.37 | CC1(C)C=C(COc2ccc(-c3nc4c(C(N)=O)cccc4[nH]3)cc2)C(C)(C)N1 | 5.79 |  | 
5.02 | CC1(C)C=C(c2nc3c(C(N)=O)cccc3[nH]2)CC(C)(C)N1O | 4.81 | 7.59 | Activity (Rattus norvegicus [7]): 0.7 nM; Activity (Rattus norvegicus [8]): 1.7 nM
6.05 | COC(=O)[C@@H]1[C@@H](c2nc3c(C(N)=O)cccc3[nH]2)C(C)(C)N(O)C1(C)C | 4.95 |  | 
5.42 | COc1cc(-c2nc3c(C(N)=O)cccc3[nH]2)ccc1OCC1=CC(C)(C)NC1(C)C | 7.00 |  | 
5.68 | CC(C)NC(=O)c1cccc2[nH]c(C3=CC(C)(C)N(O)C3(C)C)nc12 | 5.48 | 5.00 | 
3.70 | CC1(C)C=C(CSc2nc3c(C(N)=O)cccc3[nH]2)C(C)(C)N1O | 4.68 | 5.22 | 
3.74 | CC1(C)C=C(CSc2nc3c(C(N)=O)cccc3[nH]2)CC(C)(C)N1O | 4.90 | 5.30 | 
5.35 | CC1(C)C=C(c2ccc(-c3nc4c(C(N)=O)cccc4[nH]3)cc2)C(C)(C)N1 | 6.47 |  | 
